These results are taken from ChEMBL document CHEMBL3351726 (J Med Chem, 2014).

A short description of series [1]: Retention time of the compound measured over 30 mins at flow rate of 1 mL/min by HPLC. It is filed as physicochemical. The conditions noted are these: 0.5 h. The gist of the method: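 Reversed-phase analytical HPLC or LC−MS on a SymmetryShield RP18 column (5 μm, 4.6 × 150 mm). Gradient 10−60% B over 30 min at 1 mL/min; A = 0.1% TFA in water, B = 0.1% TFA in acetonitrile.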

Series [2] is described as follows: Retention time of the compound measured over 15 mins at flow rate of 1 mL/min by HPLC.
The next series concerns HEK293. Description: Selectivity ratio of IC50 for rat Nav1.2 expressed in HEK-293 cells to IC50 for human Nav1.7 expressed in HEK-293 cells. It counts as cell-based.

Residues, ends and D or L forms follow the SMILES beside them.

As for `CSCC[C@@H]1NC(=O)CNC(=O)[C@H](CCC(=O)O)NC(=O)[C@@H]2CSSC[C@H](NC(=O)[C@@H](N)Cc3ccc(O)cc3)C(=O)N[C@@H](CCC(N)=O)C(=O)N[C@@H](CCCCN)C(=O)N[C@@H](Cc3c[nH]c4ccccc34)C(=O)N[C@@H](CCSC)C(=O)N[C@@H](Cc3c[nH]c4ccccc34)C(=O)N[C@@H]([C@@H](C)O)C(=O)N[C@H]3CSSC[C@H](NC(=O)[C@H](C(C)C)NC1=O)C(=O)N[C@@H](CCCNC(=N)N)C(=O)N[C@@H](CC(C)C)C(=O)N[C@@H](Cc1c[nH]c4ccccc14)C(=O)N[C@H](C(=O)N[C@@H](CCCCN)C(=O)N[C@@H](CCCCN)C(=O)N[C@@H](CCCCN)C(=O)N[C@@H](CC(C)C)C(=O)N[C@@H](Cc1c[nH]c4ccccc14)C(=O)O)CSSC[C@H](NC(=O)[C@H](CCCCN)NC(=O)[C@H](CCCNC(=N)N)NC(=O)[C@H](CCC(=O)O)NC(=O)[C@H](CO)NC(=O)[C@H](CC(=O)O)NC3=O)C(=O)N2`, the Retention_time in series [1] turned out to be 14.54 min; in series [2], 9.35 min.
For `CSCC[C@@H]1NC(=O)[C@H](Cc2c[nH]c3ccccc23)NC(=O)[C@H](CCCCN)NC(=O)[C@H](CCC(N)=O)NC(=O)[C@@H](NC(=O)[C@@H](N)Cc2ccc(O)cc2)CSSC[C@@H]2NC(=O)[C@@H]3CSSC[C@@H](C(=O)N[C@@H](CCCCN)C(=O)N[C@@H](CCCCN)C(=O)N[C@@H](CCCCN)C(=O)N[C@@H](CC(C)C)C(=O)N[C@@H](Cc4c[nH]c5ccccc45)C(=O)O)NC(=O)[C@H](Cc4c[nH]c5ccccc45)NC(=O)[C@H](CC(C)C)NC(=O)[C@H](CCCNC(=N)N)NC(=O)[C@H](CSSC[C@H](NC(=O)[C@H]([C@@H](C)O)NC(=O)[C@H](Cc4c[nH]c5ccccc45)NC1=O)C(=O)N[C@@H](CC(=O)O)C(=O)N[C@@H](CO)C(=O)N[C@@H](CCC(=O)O)C(=O)N[C@@H](CCCNC(=N)N)C(=O)N[C@@H](CCCCN)C(=O)N3)NC(=O)[C@H](C(C)C)NC(=O)[C@H](CC(C)C)NC(=O)CNC(=O)[C@H](CCC(=O)O)NC2=O`, the Retention_time in series [1] came out at 15.44 min; in series [2] it was 9.87 min. Besides, the Ratio IC50 with HEK293 was 26.
`CC[C@H](C)[C@H](NC(=O)[C@@H](NC(=O)[C@H](CCCCN)NC(=O)[C@H](CCCCN)NC(=O)[C@@H]1CSSC[C@@H]2NC(=O)[C@H](CCCCN)NC(=O)[C@H](CCCNC(=N)N)NC(=O)[C@H](CCC(=O)O)NC(=O)[C@H](CO)NC(=O)[C@H](CC(=O)O)NC(=O)[C@@H]3CSSC[C@H](NC(=O)[C@H](C(C)C)NC(=O)[C@H](CCSC)NC(=O)CNC(=O)[C@H](CCC(=O)O)NC(=O)[C@H](CSSC[C@H](NC(=O)[C@@H](N)Cc4ccc(O)cc4)C(=O)N[C@@H](CCC(N)=O)C(=O)N[C@@H](CCCCN)C(=O)N[C@@H](Cc4c[nH]c5ccccc45)C(=O)N[C@@H](CCSC)C(=O)N[C@@H](Cc4c[nH]c5ccccc45)C(=O)N[C@@H]([C@@H](C)O)C(=O)N3)NC2=O)C(=O)N[C@@H](CCCNC(=N)N)C(=O)N[C@@H](CC(C)C)C(=O)N[C@@H](Cc2c[nH]c3ccccc23)C(=O)N1)[C@@H](C)CC)C(=O)O`: the Retention_time in series [1] stood at 18.47 min; in series [2], 9.44 min. In addition, in the series on HEK293, the Ratio IC50 was 2.
In the case of `CSCC[C@@H]1NC(=O)CNC(=O)[C@H](CCC(=O)O)NC(=O)[C@@H]2CSSC[C@H](NC(=O)[C@@H](N)Cc3ccc(O)cc3)C(=O)N[C@@H](CCC(N)=O)C(=O)N[C@@H](CCCCN)C(=O)N[C@@H](Cc3c[nH]c4ccccc34)C(=O)N[C@@H](CCSC)C(=O)N[C@@H](Cc3c[nH]c4ccccc34)C(=O)N[C@@H]([C@@H](C)O)C(=O)N[C@H]3CSSC[C@H](NC(=O)[C@H](C(C)C)NC1=O)C(=O)N[C@@H](CCCNC(=N)N)C(=O)N[C@@H](CC(C)C)C(=O)N[C@@H](Cc1c[nH]c4ccccc14)C(=O)N[C@H](C(=O)N[C@@H](CCCCN)C(=O)N[C@@H](CCCCN)C(=O)N[C@@H](CCCCN)C(=O)N[C@@H](CC(C)C)C(=O)N[C@@H](Cc1c[nH]c4ccccc14)C(N)=O)CSSC[C@H](NC(=O)[C@H](CCCCN)NC(=O)[C@H](CCCNC(=N)N)NC(=O)[C@H](CCC(=O)O)NC(=O)[C@H](CO)NC(=O)[C@H](CC(=O)O)NC3=O)C(=O)N2`, the values for the Retention_time in series [1] and in series [2] were 14.78 min and 9 min, respectively.
As to `CC[C@H](C)[C@H](NC(=O)[C@H](CCCCN)NC(=O)[C@H](CCCCN)NC(=O)[C@@H]1CSSC[C@@H]2NC(=O)[C@H](CCCCN)NC(=O)[C@H](CCCNC(=N)N)NC(=O)[C@H](C)NC(=O)[C@H](CO)NC(=O)[C@H](CC(=O)O)NC(=O)[C@@H]3CSSC[C@H](NC(=O)[C@H](C(C)C)NC(=O)[C@H](CC(C)C)NC(=O)CNC(=O)[C@H](CCC(=O)O)NC(=O)[C@H](CSSC[C@H](NC(=O)[C@@H](N)Cc4ccc(O)cc4)C(=O)N[C@@H](CCC(N)=O)C(=O)N[C@@H](CCCCN)C(=O)N[C@@H](Cc4c[nH]c5ccccc45)C(=O)N[C@@H](CCSC)C(=O)N[C@@H](Cc4c[nH]c5ccccc45)C(=O)N[C@@H]([C@@H](C)O)C(=O)N3)NC2=O)C(=O)N[C@@H](CCCNC(=N)N)C(=O)N[C@@H](CC(C)C)C(=O)N[C@@H](Cc2c[nH]c3ccccc23)C(=O)N1)C(=O)N[C@H](C(=O)N[C@@H](Cc1c[nH]c2ccccc12)C(=O)O)[C@@H](C)CC` (HELM PEPTIDE1{Y.C.Q.K.W.M.W.T.C.D.S.A.R.K.C.C.E.G.L.V.C.R.L.W.C.K.K.I.I.W}$PEPTIDE1,PEPTIDE1,2:R3-16:R3|PEPTIDE1,PEPTIDE1,9:R3-21:R3|PEPTIDE1,PEPTIDE1,15:R3-25:R3$$$V2.0), the Retention_time stood at 15.83 min in series [1] and 9.29 min in series [2]. Moreover, in the series on HEK293, the Ratio IC50 came out at 9.
Turning to `[H][C@]12CSSC[C@@H](C(=O)N[C@@H](CCCCN)C(=O)N[C@@H](CCCCN)C(=O)N[C@H](C(=O)N[C@H](C(=O)O)[C@@H](C)CC)[C@@H](C)CC)NC(=O)[C@H](Cc3c[nH]c4ccccc34)NC(=O)[C@H](CC(C)C)NC(=O)[C@H](CCCNC(=N)N)NC(=O)[C@]3([H])CSSC[C@]([H])(NC(=O)[C@]([H])([C@@H](C)O)NC(=O)[C@H](Cc4c[nH]c5ccccc45)NC(=O)[C@H](CCSC)NC(=O)[C@H](Cc4c[nH]c5ccccc45)NC(=O)[C@H](CCCCN)NC(=O)[C@H](CCC(N)=O)NC(=O)[C@@H](NC(=O)[C@@H](N)Cc4ccc(O)cc4)CSSC[C@]([H])(NC1=O)C(=O)N[C@@H](CCC(=O)O)C(=O)NCC(=O)N[C@@H](CC(C)C)C(=O)N[C@@H](C(C)C)C(=O)N3)C(=O)N[C@@H](CC(=O)O)C(=O)N[C@@H](CO)C(=O)N[C@@H](C)C(=O)N[C@@H](CCCNC(=N)N)C(=O)N[C@@H](CCCCN)C(=O)N2` (HELM PEPTIDE1{Y.C.Q.K.W.M.W.T.C.D.S.A.R.K.C.C.E.G.L.V.C.R.L.W.C.K.K.I.I}$PEPTIDE1,PEPTIDE1,2:R3-16:R3|PEPTIDE1,PEPTIDE1,9:R3-21:R3|PEPTIDE1,PEPTIDE1,15:R3-25:R3$$$V2.0), the Retention_time in series [1] is 12.58 min; in series [2], 7.9 min.
On to `[H][C@]12CSSC[C@@H](C(=O)N[C@@H](CCCCN)C(=O)N[C@@H](CCCCN)C(=O)N[C@H](C(=O)N[C@@H](CC(C)C)C(=O)N[C@@H](Cc3c[nH]c4ccccc34)C(=O)O)[C@@H](C)CC)NC(=O)[C@H](Cc3c[nH]c4ccccc34)NC(=O)[C@H](CC(C)C)NC(=O)[C@H](CCCNC(=N)N)NC(=O)[C@]3([H])CSSC[C@]([H])(NC(=O)[C@]([H])([C@@H](C)O)NC(=O)[C@H](Cc4c[nH]c5ccccc45)NC(=O)[C@H](CCSC)NC(=O)[C@H](Cc4c[nH]c5ccccc45)NC(=O)[C@H](CCCCN)NC(=O)[C@H](CCC(N)=O)NC(=O)[C@@H](NC(=O)[C@@H](N)Cc4ccc(O)cc4)CSSC[C@]([H])(NC1=O)C(=O)N[C@@H](CCC(=O)O)C(=O)NCC(=O)N[C@@H](CC(C)C)C(=O)N[C@@H](C(C)C)C(=O)N3)C(=O)N[C@@H](CC(=O)O)C(=O)N[C@@H](CO)C(=O)N[C@@H](C)C(=O)N[C@@H](CCCNC(=N)N)C(=O)N[C@@H](CCCCN)C(=O)N2` (HELM PEPTIDE1{Y.C.Q.K.W.M.W.T.C.D.S.A.R.K.C.C.E.G.L.V.C.R.L.W.C.K.K.I.L.W}$PEPTIDE1,PEPTIDE1,2:R3-16:R3|PEPTIDE1,PEPTIDE1,9:R3-21:R3|PEPTIDE1,PEPTIDE1,15:R3-25:R3$$$V2.0), for which the Retention_time came to 15.95 min in series [1] and 9.54 min in series [2]. Besides, in the series on HEK293, the Ratio IC50 came to 20.
Regarding `[H][C@]12CSSC[C@@H](C(=O)N[C@@H](CCCCN)C(=O)N[C@@H](CCCCN)C(=O)N[C@@H](CCCCN)C(=O)N[C@H](C(=O)N[C@@H](CC(C)C)C(=O)N[C@@H](Cc3c[nH]c4ccccc34)C(=O)O)[C@@H](C)CC)NC(=O)[C@H](Cc3c[nH]c4ccccc34)NC(=O)[C@H](CC(C)C)NC(=O)[C@H](CCCNC(=N)N)NC(=O)[C@]3([H])CSSC[C@]([H])(NC(=O)[C@]([H])([C@@H](C)O)NC(=O)[C@H](Cc4c[nH]c5ccccc45)NC(=O)[C@H](CCSC)NC(=O)[C@H](Cc4c[nH]c5ccccc45)NC(=O)[C@H](CCCCN)NC(=O)[C@H](CCC(N)=O)NC(=O)[C@@H](NC(=O)[C@@H](N)Cc4ccc(O)cc4)CSSC[C@]([H])(NC1=O)C(=O)N[C@@H](CCC(=O)O)C(=O)NCC(=O)N[C@@H](CC(C)C)C(=O)N[C@@H](C(C)C)C(=O)N3)C(=O)N[C@@H](CC(=O)O)C(=O)N[C@@H](CO)C(=O)N[C@@H](C)C(=O)N[C@@H](CCCNC(=N)N)C(=O)N[C@@H](CCCCN)C(=O)N2` (HELM PEPTIDE1{Y.C.Q.K.W.M.W.T.C.D.S.A.R.K.C.C.E.G.L.V.C.R.L.W.C.K.K.K.I.L.W}$PEPTIDE1,PEPTIDE1,2:R3-16:R3|PEPTIDE1,PEPTIDE1,9:R3-21:R3|PEPTIDE1,PEPTIDE1,15:R3-25:R3$$$V2.0), the Retention_time in series [1] is given as 15.88 min; in series [2] it was 9.05 min. In the series with HEK293, the Ratio IC50 amounted to 33.
